Measured values published in ChEMBL document CHEMBL1687759, “Functional selection of hepatitis C virus envelope E2-binding Peptide ligands by using ribosome display” (Antimicrob Agents Chemother, 2010).
pKd: −log10 of the molar value. Activity calls are given as the source filed them. The calls are words filed in the database; no cut-off is given here. Where a SMILES comes first, the peptide text is derived from it.

Assays:
[1] = Binding affinity to HCV envelope glycoprotein E2 by surface plasmon resonance assay; parameters: species or system Hepacivirus hominis; conditions: for pKd: read-out: Kd
Procedure, shortened: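 Surface plasmon resonance on a Biacore 1000 measured binding of E2 protein to the peptides. K_on and K_off were calculated from the association and dissociation phases of the best-fitted binding curves.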

Hepacivirus hominis [2] = experiment: Inhibition of HCV envelope glycoprotein E2 to human Huh 7.5.1 cells after 1 hr by flow cytometry relative to control
Procedure, shortened: (§1)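 E2 protein (0.25 μg) was preincubated with peptide (250 nM, or a concentration series), 120 nM CD81, 50 IU heparin, or combinations in 100 μl PBS for 1 h at 37°C. The mix was added to 1 × 10⁶ Huh-7.5.1 cells for 30 min at 37°C. Cell-bound E2 was stained with anti-E2 polyclonal and PE anti-rabbit IgG and measured by flow cytometry. Percent inhibition was calculated (means ± SEM, 3–4 experiments).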

Hepacivirus hominis [3] = experiment: Inhibition of HCV envelope glycoprotein E2 to human Huh 7.5.1 cells after 1 hr by flow cytometry; procedure, shortened: as §1
Hepatitis C virus [4] = experiment: Antiviral activity against HCV 2a JFH-1 in human Huh 7.5.1 cells assessed as inhibition of viral infection at 100 to 500 nM after 4 hrs by immunofluorescence staining; format: functional, organism-based; conditions: Hepacivirus hominis, in the assay text read “after overnight incubation” for “after 4 hrs”
Procedure, shortened: (§2)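 Cells were washed and E2 was read out in two ways. Western blot used anti-E2 with β-actin as the internal control. Immunofluorescence used 4% paraformaldehyde fixation, rabbit anti-E2 with FITC anti-rabbit IgG for 4 h, and PI nuclear stain. Mean fluorescence was measured by confocal microscopy (means ± SEM, three experiments).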

[5] = test system: Hepatitis C virus subtype 1a; experiment: Binding affinity to HCV 1a envelope glycoprotein E2
Procedure, shortened: (§3)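 HepG2 cells stably expressing E1E2 of genotypes 1–6 were established by G418 selection, with parental HepG2 as control. E2 of each genotype was detected with the selected peptide (means ± SEM, three independent experiments).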

[6] = test system: Hepatitis C virus subtype 2a; experiment: Binding affinity to HCV 2a envelope glycoprotein E2; procedure, shortened: as §3
CT26 [7] = experiment: Inhibition of HCV envelope glycoprotein E2 to […] cells expressing CD81 after 1 hr by flow cytometry; format: cell-based; conditions: Hepacivirus hominis
Hepacivirus hominis [8] = experiment: Binding affinity to HCV GST-tagged envelope glycoprotein E2 after 1 hr by ELISA
Procedure, shortened: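 Indirect ELISA on wells coated with 0.3 nM E2-GST or GST (4°C, 7 h) and blocked with 2% BSA (37°C, 2 h). Biotin-labelled peptide at various concentrations was added for 30 min at 37°C, then HRP-streptavidin (1:1,000) for 1 h at 37°C. Signal was developed with o-phenylenediamine and read at 450 nm.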

Hepatitis C virus JFH-1 = experiment: Binding affinity to HCV 2a JFH-1 viral particle after 1 hr by indirect ELISA
Procedure, shortened: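 Wells were coated with 3 × 10⁵ JFH-1 HCVcc particles per well in carbonate buffer pH 9.6 (7 h, 4°C) and blocked with 1% BSA at 4°C overnight. Control culture medium served as comparison. Biotin-labelled peptide at different concentrations was incubated 30 min at 37°C, followed by HRP-streptavidin (1:1,000) for 1 h at 37°C. Signal was developed with o-phenylenediamine and read at A450 (triplicates; six experiments).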

Hepatitis C virus [9] = experiment: Binding affinity to HCV in virus infected patient serum after 1 hr by sandwich ELISA; conditions: Hepacivirus hominis
Procedure, shortened: (§4)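 Sandwich ELISA with wells coated with 0.3 nM peptide and blocked with 2% BSA at 4°C overnight. Serum (100 μl) from HCV antibody/RNA-positive patients (n = 50) or negative healthy donors (n = 55) was incubated 30 min at 37°C. Captured particles were detected with rabbit anti-E2 polyclonal (1:150, 1 h, 37°C), then HRP-labelled reagent, read at A450, and analysed by a nonparametric method.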

Hepatitis C virus [10] = experiment: Binding affinity to HCV in […] healthy human serum after 1 hr by sandwich ELISA; format: cell-free; conditions: Hepacivirus hominis; procedure, shortened: as §4
CT26 [11] = experiment: Inhibition of HCV envelope glycoprotein E2 to […] cells expressing SR-B1 after 1 hr by flow cytometry; format: cell-based; conditions: Hepacivirus hominis
CT26 [12] = experiment: Inhibition of HCV envelope glycoprotein E2 to […] cells expressing CLDN1 after 1 hr by flow cytometry; format: cell-based; conditions: Hepacivirus hominis
CT26 [13] = experiment: Inhibition of HCV envelope glycoprotein E2 to […] cells expressing OCLN after 1 hr by flow cytometry; format: cell-based; conditions: Hepacivirus hominis
Hepatitis C virus [14] = experiment: Antiviral activity against HCV 2a JFH-1 in human Huh 7.5.1 cells assessed as inhibition of viral infection at 100 to 500 nM after 4 hrs by Western blotting; format: functional, organism-based; conditions: Hepacivirus hominis; procedure, shortened: as §2
Hepatitis C virus [15] = experiment: Antiviral activity against HCV 2a JFH-1 in human Huh 7.5.1 cells cytoplasm assessed as inhibition of viral infection at 100 to 500 nM after 4 hrs by immunofluorescence staining; format: functional, organism-based; conditions: Hepacivirus hominis; procedure, shortened: as §2
Hepatitis C virus [16] = experiment: Antiviral activity against HCV 2a JFH-1 in human Huh 7.5.1 cells cytoplasm assessed as inhibition of viral infection at 100 to 500 nM after 4 hrs by RT-PCR analysis; format: functional, organism-based; conditions: Hepacivirus hominis, in the assay text read “after overnight incubation” for “after 4 hrs”
Procedure, shortened: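 Huh-7.5.1 cells (4.5 × 10⁵/well) were co-cultured overnight at 37°C with 200 μl (7 × 10⁷ copies) of JFH-1 HCVcc and peptide at different final concentrations. After washing in DEPC-PBS, total RNA was extracted with Trizol and reverse transcribed. Intracellular HCV RNA was quantified by real-time PCR using 5′ NCR primers and normalized to GAPDH mRNA (means ± SEM, three experiments).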

Hepatitis C virus [17] = experiment: Binding affinity to HCV 1b envelope glycoprotein E2; conditions: Hepatitis C virus subtype 1b; procedure, shortened: as §3
[18] = test system: Hepatitis C virus subtype 3a; experiment: Binding affinity to HCV 3a envelope glycoprotein E2; procedure, shortened: as §3
[19] = test system: Hepatitis C virus subtype 5a; experiment: Binding affinity to HCV 5a envelope glycoprotein E2; procedure, shortened: as §3
[20] = test system: Hepatitis C virus subtype 6a; experiment: Binding affinity to HCV 6a envelope glycoprotein E2; procedure, shortened: as §3
[21] = test system: Hepatitis C virus subtype 4a; experiment: Binding affinity to HCV 4a envelope glycoprotein E2; procedure, shortened: as §3
Hepacivirus hominis [22] = experiment: Ratio of binding affinity for HCV 1a envelope glycoprotein E2 to binding affinity for HCV 3a envelope glycoprotein E2; procedure, shortened: as §3
Hepacivirus hominis [23] = experiment: Ratio of binding affinity for HCV 1a envelope glycoprotein E2 to binding affinity for HCV 4a envelope glycoprotein E2; procedure, shortened: as §3
Hepacivirus hominis [24] = experiment: Ratio of binding affinity for HCV 1a envelope glycoprotein E2 to binding affinity for HCV 5a envelope glycoprotein E2; procedure, shortened: as §3
Hepacivirus hominis [25] = experiment: Ratio of binding affinity for HCV 1a envelope glycoprotein E2 to binding affinity for HCV 6a envelope glycoprotein E2; procedure, shortened: as §3
Hepacivirus hominis [26] = experiment: Ratio of binding affinity for HCV 1b envelope glycoprotein E2 to binding affinity for HCV 3a envelope glycoprotein E2; procedure, shortened: as §3
Hepacivirus hominis [27] = experiment: Ratio of binding affinity for HCV 1b envelope glycoprotein E2 to binding affinity for HCV 4a envelope glycoprotein E2; procedure, shortened: as §3
Hepacivirus hominis [28] = experiment: Ratio of binding affinity for HCV 1b envelope glycoprotein E2 to binding affinity for HCV 5a envelope glycoprotein E2; procedure, shortened: as §3
Hepacivirus hominis [29] = experiment: Ratio of binding affinity for HCV 1b envelope glycoprotein E2 to binding affinity for HCV 6a envelope glycoprotein E2; procedure, shortened: as §3
Hepacivirus hominis [30] = experiment: Ratio of binding affinity for HCV 2a envelope glycoprotein E2 to binding affinity for HCV 3a envelope glycoprotein E2; procedure, shortened: as §3
Hepacivirus hominis [31] = experiment: Ratio of binding affinity for HCV 2a envelope glycoprotein E2 to binding affinity for HCV 4a envelope glycoprotein E2; procedure, shortened: as §3
Hepacivirus hominis [32] = experiment: Ratio of binding affinity for HCV 2a envelope glycoprotein E2 to binding affinity for HCV 5a envelope glycoprotein E2; procedure, shortened: as §3
Hepacivirus hominis [33] = experiment: Ratio of binding affinity for HCV 2a envelope glycoprotein E2 to binding affinity for HCV 6a envelope glycoprotein E2; procedure, shortened: as §3

Q: Which results are given for N=C(N)NCCC[C@H](NC(=O)CNC(=O)[C@H](Cc1ccccc1)NC(=O)CN)C(=O)N[C@@H](Cc1ccc(O)cc1)C(=O)N[C@@H](CCCNC(=N)N)C(=O)N[C@@H](CCCNC(=N)N)C(=O)N[C@@H](Cc1cnc[nH]1)C(=O)NCC(=O)N[C@@H](CO)C(=O)N1CCC[C@H]1C(=O)N[C@@H](Cc1c[nH]c2ccccc12)C(=O)O (H-GFGRYRRHGSPW-OH)?
A: pKd [1]: 7.30; cell-bound E2 remaining (Hepacivirus hominis [2]): 32%

Q: What does the source list for CC[C@H](C)[C@H](NC(=O)[C@@H](NC(=O)[C@H](CC(C)C)NC(=O)[C@@H](NC(=O)[C@H](CO)NC(=O)[C@@H](N)CC(C)C)C(C)C)C(C)C)C(=O)N[C@@H](CO)C(=O)N[C@@H](CCSC)C(=O)N[C@@H](Cc1ccccc1)C(=O)N[C@@H](CC(N)=O)C(=O)N[C@@H](C)C(=O)N[C@H](C(=O)O)C(C)C (H-LSVLVISMFNAV-OH)?
A: Kd [1]: Not Active; cell-bound E2 remaining (Hepacivirus hominis [2]): 30%

Q: With CC[C@H](C)[C@H](NC(=O)[C@H](C)NC(=O)[C@@H](N)CCSC)C(=O)NCC(=O)N1CCC[C@H]1C(=O)N[C@@H](Cc1ccc(O)cc1)C(=O)N1CCC[C@H]1C(=O)N[C@@H](C)C(=O)N[C@@H](CS)C(=O)NCC(=O)N[C@@H](CO)C(=O)NCC(=O)O (H-MAIGPYPACGSG-OH) as the compound, how does the pKd [1] read?
A: 7.37

Q: What about the cell-bound E2 remaining (Hepacivirus hominis [2]) of the same compound?
A: 7%

Q: What about the inhibition (Hepacivirus hominis [3]) of the same compound?
A: Dose-dependent effect

Q: Which Activity (Hepatitis C virus [4]) does the source give for CSCC[C@H](NC(=O)[C@@H](NC(=O)[C@H](CC(C)C)NC(=O)[C@@H]1CCCN1C(=O)[C@H](Cc1c[nH]c2ccccc12)NC(=O)[C@H](CC(N)=O)NC(=O)[C@H](CCCNC(=N)N)NC(=O)[C@H](Cc1cnc[nH]1)NC(=O)[C@H](CCCNC(=N)N)NC(=O)[C@H](C)NC(=O)[C@@H](N)CCSC)C(C)C)C(=O)N[C@H](C(=O)O)C(C)C (H-MARHRNWPLVMV-OH) here?
A: Dose-dependent effect

Q: And the Activity [5]?
A: Active

Q: And the Activity [6]?
A: Active

Q: What about the inhibition (CT26 [7]) of the same compound?
A: Active

Q: What about the pKd [1] of the same compound?
A: 7.72

Q: What about the Activity (Hepacivirus hominis [8]) of the same compound?
A: Dose-dependent effect

Q: What about the Activity (Hepatitis C virus JFH-1) of the same compound?
A: Dose-dependent effect

Q: And the Activity (Hepatitis C virus [9])?
A: Active

Q: What about the Activity (Hepatitis C virus [10]) of the same compound?
A: inactive

Q: And the inhibition (CT26 [11])?
A: inactive

Q: What about the inhibition (CT26 [12]) of the same compound?
A: inactive

Q: And the inhibition (CT26 [13])?
A: inactive

Q: And the inhibition (Hepacivirus hominis [3])?
A: Dose-dependent effect

Q: And the Activity (Hepatitis C virus [14])?
A: Dose-dependent effect

Q: What about the Activity (Hepatitis C virus [15]) of the same compound?
A: Active

Q: What about the Activity (Hepatitis C virus [16]) of the same compound?
A: Active

Q: What about the Activity (Hepatitis C virus [17]) of the same compound?
A: Active

Q: And the Activity [18]?
A: Active

Q: What about the Activity [19] of the same compound?
A: Active

Q: What about the Activity [20] of the same compound?
A: Active

Q: What about the Activity [21] of the same compound?
A: Active

Q: What about the Ratio (Hepacivirus hominis [22]) of the same compound?
A: 2

Q: And the Ratio (Hepacivirus hominis [23])?
A: 2

Q: What about the Ratio (Hepacivirus hominis [24]) of the same compound?
A: 2

Q: And the Ratio (Hepacivirus hominis [25])?
A: 2

Q: And the Ratio (Hepacivirus hominis [26])?
A: 2

Q: What about the Ratio (Hepacivirus hominis [27]) of the same compound?
A: 2

Q: And the Ratio (Hepacivirus hominis [28])?
A: 2

Q: What about the Ratio (Hepacivirus hominis [29]) of the same compound?
A: 2

Q: What about the Ratio (Hepacivirus hominis [30]) of the same compound?
A: 2

Q: And the Ratio (Hepacivirus hominis [31])?
A: 2

Q: What about the Ratio (Hepacivirus hominis [32]) of the same compound?
A: 2

Q: What about the Ratio (Hepacivirus hominis [33]) of the same compound?
A: 2
